Published values from different studies.
Compare with care: the assays were run in different laboratories.
SRD5A1: 3-oxo-5-alpha-steroid 4-dehydrogenase 1 (SRD5A1, Homo sapiens, UniProt P18405)
HTR2A: 5-hydroxytryptamine receptor 2A (HTR2A, Homo sapiens, UniProt P28223)
CNR1: Cannabinoid receptor 1 (CNR1, Homo sapiens, UniProt P21554)

Structure (SMILES) | target | test | system | conditions | inhibition [%]
COC(=O)C=Cc1ccc(OC(C)=O)c(OC)c1 | SRD5A1 | enzyme activity in cells, inhibitor | HaCaT | 50 µM | 26.4
CC[N+]1(C)CCc2cc(OC)c(OC)c3c2C1Cc1cccc(OC)c1-3 (stereo not drawn) | HTR2A | ligand displacement, radioligand |  | 10 µM | 3
CCN1/C(=C/C(C)=O)Sc2ccc(F)cc21 | CNR1 | ligand displacement, radioligand |  | 10 µM | 0
O=C(O)/C=C/c1ccc(O)c(O)c1 | SRD5A1 | enzyme activity in cells, inhibitor | HaCaT | 50 µM | 6.07
COc1cc2c3c(c1OC)-c1c(OC)ccc(NC(C)=O)c1CC3N(C)CC2 (stereo not drawn) | HTR2A | ligand displacement, radioligand |  | 10 µM | 9
NC/C(=C\F)COc1cccc(Cn2c(=S)[nH]c(=O)c3[nH]cnc32)c1 | Hepatic sodium/bile acid cotransporter (SLC10A1, Homo sapiens, UniProt Q14973) | transporter uptake, inhibitor |  | 30 µM | < 50
Cc1cc(F)cc2c(CCC(=O)N[C@@H]3C(=O)NC[C@H]3O)c(-c3ccc(F)cc3)[nH]c12 | CNR1 | cell-free assay |  | 10 µM | -2
COC(=O)C=Cc1ccc(OC)c(OC)c1 | SRD5A1 | enzyme activity in cells, inhibitor | HaCaT | 50 µM | 26.1
Cc1cc(O)c(-c2ccc([C@@H](C)CN(C)C)cc2)c2c1[nH]c(=O)c1sccc12 | Serine/threonine-protein kinase A-Raf (ARAF, Homo sapiens, UniProt P10398) | enzyme activity, inhibitor |  | 0.1 µM, lysate | -26
